According to ChEMBL document CHEMBL3352734, “Reniochalistatins A-E, cyclic peptides from the marine sponge Reniochalina stalagmitis” (J Nat Prod, 2014):
Active and inactive are the calls of the source. No cut-off for these calls is given here. Peptide text beside a SMILES is read from it.

Legend:
Format in all cases: functional, cell-based
[1] = system: HepG2; experiment: Cytotoxicity against human HepG2 cells after 72 hrs by MTS assay; conditions: for IC50: HepG2, 72 h
Procedure, shortened: (§1)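 HeLa (cervical) and HepG2 (hepatoma) cells kept in high-glucose DMEM with 10% FBS, 5% CO2, 37 °C. Plated at 1 × 10^4 cells/well for 24 h, then treated with graded sample concentrations for 72 h. Viability by MTS reduction over 2 h, measured at 490 nm with 690 nm reference.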

[2] = system: HeLa; experiment: Cytotoxicity against human HeLa cells after 72 hrs by MTS assay; procedure, shortened: as §1
[3] = system: HL-60; experiment: (§2) Cytotoxicity against human HL60 cells after 72 hrs by MTS assay
Procedure, shortened: (§3)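 HL-60 (human leukemia) grown in RPMI-1640 with 20% FBS at 37 °C, 5% CO2. Seeded at 1 × 10^4 cells/well and left 24 h, then exposed to a range of sample concentrations for 72 h. MTS added for 2 h; absorbance read at 490 nm against a 690 nm reference.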

[4] = system: MGC-803; experiment: Cytotoxicity against human MGC803 cells after 72 hrs by MTS assay; conditions: for IC50: MGC-803, 72 h
Procedure, shortened: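 Gastric MGC-803 line maintained in RPMI-1640 plus 10% FBS, 37 °C, 5% CO2. Cells seeded at 1 × 10^4/well, incubated 24 h, then given medium with varying sample concentrations for 72 h. After 2 h with MTS, absorbance taken at 490 nm (reference 690 nm).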

[5] = as §2; conditions: HL-60, 72 h; procedure, shortened: as §3
[6] = system: RPMI-8226; experiment: Cytotoxicity against human RPMI8226 cells after 72 hrs by MTS assay; conditions: RPMI-8226, 72 h

For CC[C@H](C)[C@@H]1NC(=O)[C@@H]2CCCN2C(=O)[C@H](Cc2ccccc2)NC(=O)[C@H](Cc2ccc(O)cc2)NC(=O)[C@H]([C@@H](C)CC)NC(=O)[C@@H]2CCCN2C(=O)[C@H](Cc2ccccc2)NC1=O (cyclo(FPIFPIY)), the inhibition [1] was “inactive”, the inhibition [2] was “inactive” and the inhibition [3] was “inactive”. For the same compound, the inhibition [4] was “inactive”.
In the case of CC[C@H](C)[C@@H]1NC(=O)[C@H](Cc2ccccc2)NC(=O)[C@@H]2CCCN2C(=O)[C@H](Cc2ccccc2)NC(=O)[C@@H]2CCCN2C(=O)[C@@H]2CCCN2C(=O)[C@H](Cc2ccccc2)NC1=O (cyclo(FIFPPFP)), the inhibition [1] is reported as “inactive”, the inhibition [2] is reported as “inactive” and the inhibition [3] is reported as “inactive”. For the same compound, the inhibition [4] was “inactive”.
In the case of CC[C@H](C)[C@@H]1NC(=O)[C@H](C(C)C)NC(=O)[C@H](CC(N)=O)NC(=O)[C@@H]2CCCN2C(=O)[C@H](CC(C)C)NC(=O)[C@H](CC(C)C)NC(=O)[C@@H]2CCCN2C1=O (cyclo(IPLLPNV)), the inhibition [1] is reported as “inactive”, the inhibition [2] is reported as “inactive” and the inhibition [3] is reported as “inactive”. For the same compound, the inhibition [4] was “inactive”.
With CC[C@H](C)[C@@H]1NC(=O)[C@@H]2CCCN2C(=O)[C@H](CC(C)C)NC(=O)[C@@H]2CCCN2C(=O)[C@H](CC(C)C)NC(=O)[C@H](Cc2ccc(O)cc2)NC(=O)[C@H](Cc2ccccc2)NC1=O (cyclo(FYLPLPI)) the inhibition [1] was “inactive”, the inhibition [2] was “inactive” and the inhibition [3] was “inactive”. The inhibition [4] was “inactive”.
COc1cccc2c1C(=O)c1c(O)c3c(c(O)c1C2=O)C[C@@](O)(C(=O)CO)C[C@@H]3O[C@H]1C[C@H](N)[C@H](O)[C@H](C)O1 [DOXORUBICIN] gave an IC50 [1] of 0.4 µM, an IC50 [2] of 0.5 µM and an IC50 [5] of 0.2 µM. It also gave an IC50 [4] of 0.1 µM.
With CC[C@H](C)[C@@H]1NC(=O)[C@H](C(C)C)NC(=O)[C@@H]2CCCN2C(=O)[C@H](Cc2c[nH]c3ccccc23)NC(=O)[C@H](CC(C)C)NC(=O)[C@@H]2CCCN2C(=O)[C@H]([C@@H](C)CC)NC(=O)[C@@H]2CCCN2C1=O (cyclo(IPIPLWPV)) the IC50 [1] was > 20 µM, the IC50 [2] was 17.3 µM and the IC50 [6] was 4.9 µM. The IC50 [5] was > 20 µM and the IC50 [4] was 9.7 µM.
